# Results taken from ChEMBL document CHEMBL4665864, “Indole acrylonitriles as potential anti-hyperglycemic agents: Synthesis, α-glucosidase inhibitory activity and molecular docking studies” (Bioorg Med Chem, 2020).
# pIC50: −log10 of the molar value.
# Assay: Inhibition of Saccharomyces cerevisiae alpha-glucosidase using p-nitrophenyl-alpha-D-glucopyranoside as substrate preincubated with enzyme for 5 mins followed by substrate addition and measured after 30 mins by microplate reader analysis
# Details: for pIC50: read-out: IC50; call rule not given here
# Method in brief: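 Yeast enzyme solution 2.5 U mL-1 and p-NPG made up in 0.07 M phosphate buffer, pH 6.8. Enzyme, buffer and test compound preincubated 5 min at 37 °C, then 10 mM p-NPG stock added and incubated 30 min at 37 °C. Reaction stopped with 0.2 M Na2CO3, p-nitrophenol read at 405 nm. Percent inhibition taken against buffer-only control; IC50 from dose-response curves of compounds giving ≥50% inhibition.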
Structure (SMILES),pIC50,IC50
N#C/C(=C\c1ccc([N+](=O)[O-])cc1)C(=O)c1c[nH]c2ccccc12,6.06,–
N#C/C(=C\c1cccc([N+](=O)[O-])c1)C(=O)c1c[nH]c2ccccc12,–,Not Active
N#C/C(=C\c1cccc2ccccc12)C(=O)c1c[nH]c2ccccc12,6.22,–
N#C/C(=C\c1cccnc1)C(=O)c1c[nH]c2ccccc12,–,Not Active
CN(C)c1ccc(/C=C(\C#N)C(=O)c2c[nH]c3ccccc23)cc1,–,Not Active
COc1ccc(/C=C(\C#N)C(=O)c2c[nH]c3ccccc23)cc1OCc1ccccc1,5.99,–
Cc1ccccc1/C=C(\C#N)C(=O)c1c[nH]c2ccccc12,–,Not Active
N#C/C(=C\c1ccc2ccc3cccc4ccc1c2c34)C(=O)c1c[nH]c2ccccc12,5.87,–
N#C/C(=C\c1c(Cl)cccc1Cl)C(=O)c1c[nH]c2ccccc12,–,Not Active
N#C/C(=C\c1cc(Cl)cc(Cl)c1O)C(=O)c1c[nH]c2ccccc12,–,Not Active
N#C/C(=C\c1ccccc1OCc1ccccc1)C(=O)c1c[nH]c2ccccc12,5.92,–
C[C@H]1O[C@H](O[C@H]2[C@H](O)[C@@H](O)[C@@H](O[C@H]3[C@H](O)[C@@H](O)C(O)O[C@@H]3CO)O[C@@H]2CO)[C@H](O)[C@@H](O)[C@@H]1N[C@H]1C=C(CO)[C@@H](O)[C@H](O)[C@H]1O (some centres not stated) [ACARBOSE],5.54,–

# Continued, values first:
pIC50,IC50,Structure (SMILES)
–,Not Active,N#C/C(=C\c1ccc2ccccc2c1)C(=O)c1c[nH]c2ccccc12
–,Not Active,N#C/C(=C\c1ccc(Cl)cc1)C(=O)c1c[nH]c2ccccc12
6.28,–,COc1cc(/C=C(\C#N)C(=O)c2c[nH]c3ccccc23)cc(OC)c1Br
–,Not Active,N#C/C(=C\c1cccc(OCc2ccccc2)c1)C(=O)c1c[nH]c2ccccc12
–,Not Active,COc1ccc(/C=C(\C#N)C(=O)c2c[nH]c3ccccc23)c(F)c1
–,Not Active,N#C/C(=C\c1ccc(-c2ccccc2)cc1)C(=O)c1c[nH]c2ccccc12
6.02,–,COc1cccc(/C=C(\C#N)C(=O)c2c[nH]c3ccccc23)c1Cl
–,Not Active,N#C/C(=C\c1ccncc1)C(=O)c1c[nH]c2ccccc12
–,Not Active,N#C/C(=C\c1ccc(OCc2ccccc2)cc1)C(=O)c1c[nH]c2ccccc12
–,Not Active,N#C/C(=C\c1ccco1)C(=O)c1c[nH]c2ccccc12
